Measurements as given in ChEMBL document CHEMBL1154135, “Macaflavanones A-G, prenylated flavanones from the leaves of Macaranga tanarius” (J Nat Prod, 2008).
Calls of active or inactive are those of the source. The rule behind the calls is not given here.

Tests used:
KB = experiment: Cytotoxicity against human KB cells after 72 hrs by MTT assay; assay type: functional, cell-based
In short: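 KB cells seeded at 3 × 10^3 cells/well in DMEM with 10% FBS, amphotericin B (0.5 µg/ml) and kanamycin sulfate (100 µg/mL), 37 °C, 5% CO2. After 24 h, samples in 10% DMSO added; incubated 72 h. MTT (0.5 mg/mL) added for 1.5 h, formazan dissolved in DMSO, absorbance at 540 nm minus 620 nm. % inhibition vs control; etoposide positive control; means with SD, triplicate.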

A549 = experiment: Cytotoxicity against human A549 cells after 72 hrs by MTT assay; assay type: functional, cell-based; conditions: for IC50: A549, 72 h
In short: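 A549 cells exposed 72 h to samples added in 10% DMSO after a 24 h pre-culture at 37 °C, 5% CO2. MTT (0.5 mg/mL) in DMEM for 1.5 h, formazan dissolved in DMSO, absorbance at 540 nm minus 620 nm. % inhibition relative to untreated control gives IC50; etoposide positive control; means with SD from triplicate experiments.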

Row | Structure (SMILES) | Activity (KB) | Activity (A549) | IC50 (KB) [µM] | IC50 (A549) [µM]
1 | CC(C)=CCC[C@@]1(C)C=Cc2c([C@@H]3CC(=O)c4c(cc(O)c(CC=C(C)C)c4O)O3)ccc(O)c2O1 | inactive | inactive |  | 
2 | CC(C)=CCC[C@@]1(C)CCc2c([C@@H]3CC(=O)c4c(cc(O)c(CC=C(C)C)c4O)O3)ccc(O)c2O1 | inactive | inactive |  | 
3 | CC(C)=C/C=C/[C@@]1(C)CCc2c([C@@H]3CC(=O)c4c(cc(O)c(CC=C(C)C)c4O)O3)ccc(O)c2O1 | inactive | inactive |  | 
4 | CC(C)=CCC/C(C)=C/Cc1c([C@@H]2CC(=O)c3c(cc4c(c3O)C=CC(C)(C)O4)O2)ccc(O)c1O | inactive | inactive |  | 
5 | CC(C)=CCC/C(C)=C/Cc1c([C@@H]2CC(=O)c3c(cc4c(c3O)CCC(C)(C)O4)O2)ccc(O)c1O | inactive | inactive |  | 
6 | COc1cc([C@@H]2c3cc4c(cc3[C@@H](O[C@@H]3O[C@@H]5CO[C@@H](C)O[C@H]5[C@H](O)[C@H]3O)[C@H]3COC(=O)[C@H]23)OCO4)cc(OC)c1O [ETOPOSIDE] |  |  | 1.25 | 8.37
7 | CC(C)=CCC[C@]1(C)CCc2c([C@@H]3CC(=O)c4c(cc(O)c(CC=C(C)C)c4O)O3)ccc(O)c2O1 [MACAFLAVANONE G] |  |  | 12.3 | 13.4
8 | CC(C)=C/C=C/[C@]1(C)CCc2c([C@@H]3CC(=O)c4c(cc(O)c(CC=C(C)C)c4O)O3)ccc(O)c2O1 | inactive | inactive |  | 
